According to PubChem BioAssay:
Calls of active or inactive are those of the source.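 Rule for the calls, unless noted: active = inhibition above 20% together with a positive visual image hit; inconclusive = visual image hit but inhibition not above 20%; inactive = no visual image hit.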

Experiments:
[1] = inhibitors of TNFa-induced NFkB p65 translocation, primary screen, imaging, HUVEC, MLSMR starter and 10KST1 sets (AID 438); details: HUVEC TNFa-induced p65 nuclear translocation; cell count: measured here: nuclei count (cytotoxicity indicator), at 2.08 µM; inhibition: at 2 µM, stronger effect = higher value, 0% TNFa-plus-vehicle, 100% no-TNFa wells;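 note: compound added about 3h40 before a 20 min TNFalpha stimulation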;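 for inhibition: signal is the nuclear over cytoplasmic p65 intensity ratio per well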
[2] = inhibitors of E-selectin induction by TNFa, primary screen, imaging, HUVEC, immunofluorescence, MLSMR starter and 10KST1 sets (AID 487;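 active = visually confirmed hit in the image check and inhibition above 20%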;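 for inhibition: signal is fraction of cell area covered by stained E-selectin grains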;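 for nuclei count: 100% = median nuclei count of all wells on the same plate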); details: HUVEC TNFalpha-induced E-selectin immunofluorescence imaging, at 2 µM; inhibition: stronger effect = higher value; nuclei count: measured here: cell number, toxicity
[3] = DUSP6 inhibitors restoring Erk phosphorylation by chemical complementation, primary imaging in DUSP6-transfected HeLa (AID 609;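 active = compounds giving at least 50% inhibition in the cell-based MKP-3 phosphatase rescue imaging test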;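 for inhibition: phospho-Erk level distribution per well compared with pooled transfected vehicle control wells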); details: HeLa MKP-3 transfected, phospho-Erk imaging KS statistic, at 10 µM, cells stimulated with TPA for 15 min
[4] = molecular target: Dual specificity protein phosphatase 6 (Homo sapiens) (UniProt Q16828); test: as above; details: HeLa MKP-3 transfected, phospho-Erk imaging KS statistic; at 10 µM; stronger effect = higher value; cells stimulated with TPA for 15 min
Chain of Dual specificity protein phosphatase 6 (Homo sapiens) (Q16828 whole entry, looked up): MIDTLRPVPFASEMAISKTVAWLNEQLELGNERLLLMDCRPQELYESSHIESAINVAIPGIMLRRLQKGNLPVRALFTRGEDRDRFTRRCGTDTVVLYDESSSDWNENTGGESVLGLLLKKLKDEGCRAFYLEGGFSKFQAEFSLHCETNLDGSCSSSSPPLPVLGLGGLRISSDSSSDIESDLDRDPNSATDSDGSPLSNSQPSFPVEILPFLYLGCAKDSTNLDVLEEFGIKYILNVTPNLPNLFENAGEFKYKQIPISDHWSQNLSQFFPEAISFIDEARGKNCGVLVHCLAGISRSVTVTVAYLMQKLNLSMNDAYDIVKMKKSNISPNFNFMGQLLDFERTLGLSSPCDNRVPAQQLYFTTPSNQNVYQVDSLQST

[5] = molecular target: Voltage-gated potassium channel subunit beta-2 (Rattus norvegicus) (UniProt P62483); test: KvBeta enzyme negative modulators, primary screen, biochemical, NADPH fluorescence (AID 622;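 active = fluorescence slope higher than the sample average by over 3 SD, cut at about -0.22 in these data, passing the limit was not always enough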;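 note: slope of raw intensity against log time taken from 70 to 1610 s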); details: recombinant KvBeta, 4-cyanobenzaldehyde reduction, at 10 µM, stronger effect = higher value
Chain of Voltage-gated potassium channel subunit beta-2 (Rattus norvegicus) (P62483 whole entry, looked up): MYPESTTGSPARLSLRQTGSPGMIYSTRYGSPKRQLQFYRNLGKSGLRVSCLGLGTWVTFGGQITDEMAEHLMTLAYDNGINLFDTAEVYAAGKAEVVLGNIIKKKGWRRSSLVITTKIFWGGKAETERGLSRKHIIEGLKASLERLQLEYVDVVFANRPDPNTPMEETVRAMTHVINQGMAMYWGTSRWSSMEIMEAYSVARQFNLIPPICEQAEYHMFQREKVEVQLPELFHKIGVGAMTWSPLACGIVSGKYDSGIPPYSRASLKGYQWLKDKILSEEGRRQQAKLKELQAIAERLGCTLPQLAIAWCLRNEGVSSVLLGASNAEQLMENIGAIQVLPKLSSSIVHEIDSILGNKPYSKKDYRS

[6] = molecular target: Voltage-gated potassium channel subunit beta-2 (Rattus norvegicus) (UniProt P62483); test: KvBeta positive modulators, primary screen, biochemical, NADPH fluorescence (AID 623;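 active = NADPH fluorescence slope more negative than the mean of all samples by about 3 SD, 99.7% confidence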;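 note: fluorescence intensity change per second fitted from 20 to 320 s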); details: Recombinant KvBeta, NADPH fluorescence decrease slope, 10 min; at 10 µM; stronger effect = lower value
[7] = molecular target: Muscarinic acetylcholine receptor M4 (Homo sapiens) (UniProt P08173); test: compounds altering M4/GIRK thallium flux, either direction, primary screen, M4 allosteric agonist project, cell-based, HEK293 M4/GIRK, BTC-AM (AID 625;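 active = fluorescence slope after compound addition differing from the mean of all tested samples at 99.7% confidence, mostly higher but some lower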;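 note: thallium influx through GIRK channels coupled to M4 in HEK293 cells with BTC-AM dye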); details: at 10 µM, actives lie on both sides
Chain of Muscarinic acetylcholine receptor M4 (Homo sapiens) (P08173 whole entry, looked up): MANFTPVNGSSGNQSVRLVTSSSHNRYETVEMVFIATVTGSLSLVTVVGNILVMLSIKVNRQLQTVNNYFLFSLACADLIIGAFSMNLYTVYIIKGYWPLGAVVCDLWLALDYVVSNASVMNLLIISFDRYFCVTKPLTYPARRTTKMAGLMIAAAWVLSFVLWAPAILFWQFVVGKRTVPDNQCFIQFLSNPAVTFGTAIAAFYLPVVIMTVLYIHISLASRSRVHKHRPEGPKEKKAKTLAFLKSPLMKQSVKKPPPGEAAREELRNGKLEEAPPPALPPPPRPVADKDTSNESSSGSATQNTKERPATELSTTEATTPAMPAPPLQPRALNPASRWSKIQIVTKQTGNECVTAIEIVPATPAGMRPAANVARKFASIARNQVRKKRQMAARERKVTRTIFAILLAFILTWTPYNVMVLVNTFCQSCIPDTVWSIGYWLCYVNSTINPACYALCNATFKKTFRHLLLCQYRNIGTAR
How it was run: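 Material – HEK293 cells with M4 receptor and GIRK channels · Buffer or medium – pH 7.3 thallium assay buffer · Doses – one dose, 10 µM final · Timing – cells overnight at 37 °C, BTC-AM loading 1 h, reads 2 min total · Measured by – kinetic fluorescence with BTC-AM dye · Controls – carbachol and DMSO controls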

[8] = inhibitors of larval lipid processing in zebrafish, primary screen, whole organism, PED6 fluorescence, gall bladder and intestine (AID 686;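 active = a full or partial loss of lipid-probe fluorescence in the fish gall bladder, intestine or both, judged by eye; inactive = no fluorescence loss, or compound toxic to the fish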;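 note: larvae 5 to 7 days old with five fish per well; signal comes from phospholipase A2 cleavage of quenched PED6 carried via bile; overnight exposure to compound and PED6 before scoring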); details: Zebrafish larvae PED6 lipid processing, fluorescence scoring; screened at 20 µM (by protocol)
How it was run: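 system = live zebrafish larvae aged 5-7 days, whole organism | probe or stimulus = ingested quenched lipid PED6 at 100 nM | doses = 20 µM single dose | timing = overnight exposure | detection = fluorescence microscopy with visual scoring of gall bladder and intestine | read-out = visual per-well fluorescence inhibition score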

[9] = inhibitors of Chlamydomonas gravitaxis, primary screen, whole organism, Chlamydomonas reinhardtii, WT vs cilia-less mutant, absorbance, 96-well (AID 463189;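 active = inhibition at or above 50% relative to wild type and mutant plate controls; inactive = inhibition below 50%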;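 note: 0% = wild type cc124 cells in DMSO and 100% = ciliumless bld1 mutant cells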); details: OD600 absorbance, 2 days, at 10 µM, stronger effect = higher value
[10] = measured here: cell density z-score
[11] = measured here: nuclear c-Myc green intensity z-score
[12] = measured here: nuclear pErk red intensity z-score, stronger effect = higher value

Row | SMILES | cell count [1] | inhibition [1] | inhibition [2] | nuclei count [2] [%] | z-score [3, 10] | z-score [3, 11] | z-score [3, 12] | inhibition [4] | fluorescence slope [5] | NADPH fluorescence slope [6] | fluorescence slope [7] | outcome [8] | inhibition [9]
1 | CCc1nc(NC2CCCCC2)c(C#N)c2c1COC(C)(C)C2 | 573 | -9.3% (inactive) | -95.5% (inactive) | 153 | 0.843 | -0.37 | -0.579 | 29.5% (inactive) | -0.475 (inactive) | -2.5e-05 (inactive) | 0.00603 (inactive) | inactive; toxic | -1.73% (inactive)
2 | COc1ccc2c(c1)c(C(=O)CN1CCOCC1)c(C)n2C | 628 | 0.5% (inactive) | 57.3% (inactive) | 85.8 | -0.409 | -0.95 | 1.79 | 17.8% (inactive) | -0.48 (inactive) | -5.6e-05 (inactive) | 0.00679 (inactive) | active; weak signal in gallbladder and intestine | 27.4% (inactive)
3 | Cc1nnc(SCC(=O)N2CCOCC2)c2ccccc12 | 489 | 7.8% (inactive) | -38.5% (inactive) | 135 | 0.531 | 1.47 | 0.934 | 1.63% (inactive) | -0.534 (inactive) | -0.000118 (inactive) | 0.00485 (inactive) | inactive | -5.11% (inactive)
4 | Cc1cc(=O)oc2ccc(OCC(=O)N3CCc4ccccc43)cc12 | 630 | -1.2% (inactive) | -32.9% (inactive) | 180 | -1.93 | 0.803 | 1.57 | -2.29% (inactive) | -0.478 (inactive) | -7.1e-05 (inactive) | 0.00705 (inactive) | inactive | 1.65% (inactive)
5 | CCC(=O)Nc1c(C#N)c2nc3ccccc3nc2n1C1CCCCC1 | 563 | -4.1% (inactive) | 6.8% (inactive) | 99.6 | 0.5 | -1.07 | -5.03 | -2.09% (inactive) | -0.342 (inactive) | 4.3e-06 (inactive) | 0.00526 (inactive) | inactive | 18.8% (inactive)
6 | COC(=O)CC(=O)Cc1nc(N)nc(Nc2ccc(C)c(C)c2)n1 | 628 | 1.8% (inactive) | -16.8% (inactive) | 133 | 0.15 | 0.484 | 0.858 | -0.233% (inactive) | -0.442 (inactive) | -3e-05 (inactive) | 0.00526 (inactive) | inactive | 1.81% (inactive)
7 | COC(=O)c1ccc(CSc2nc(N3CCOCC3)c3c(c2C#N)CC(C)(C)OC3)o1 | 563 | -4.2% (inactive) | -97.4% (inactive) | 151 | 0.813 | -0.6 | 1.8 | 1.63% (inactive) | -0.461 (inactive) | -0.000112 (inactive) | 0.00467 (inactive) | inactive | 6.95% (inactive)
8 | CC(C)c1ccc(O)c(N)c1 | 660 | -20.9% (inactive) | -16.4% (inactive) | 180 | 1.39 | -1.5 | 0.0534 | 22.1% (inactive) | -0.527 (inactive) | -1.2e-05 (inactive) | 0.00607 (inactive) | inactive | 11.1% (inactive)
9 | CNC(=O)CCn1nc(-c2ccccc2)c2ccccc2c1=O | 737 | -2.4% (inactive) | -67.9% (inactive) | 156 | 1.04 | -1.35 | -0.0887 | 11.4% (inactive) | -0.455 (inactive) | -2.4e-05 (inactive) | 0.00449 (inactive) | inactive | 10.7% (inactive)
10 | COC(=O)C(NC(=O)c1ccco1)(Nc1nc(C)cs1)C(F)(F)F (stereo unspecified) | 365 | -1.1% (inactive) | -89.2% (inactive) | 178 | -0.487 | 0.248 | 1.38 | -6.59% (inactive) | -0.459 (inactive) | -9.6e-05 (inactive) | 0.00502 (inactive) | inactive | 14.1% (inactive)
11 | CCn1c(SCC(=O)N2CCOCC2)nc2sc3c(c2c1=O)CCCC3 | 577 | -9.8% (inactive) | -55% (inactive) | 122 | -0.0545 | -0.0901 | 0.641 | -8.59% (inactive) | -0.463 (inactive) | -0.000111 (inactive) | 0.0048 (inactive) | inactive | 13.7% (inactive)
12 | CCCOc1cccc(C2/C(=C(/O)c3ccc(F)cc3)C(=O)C(=O)N2CCN(C)C)c1 (stereo unspecified) | 676 | -13.2% (inactive) | -51.1% (inactive) | 132 | 0.0201 | -1.18 | -0.732 | -2.91% (inactive) | -0.478 (inactive) | -2.8e-05 (inactive) | 0.00611 (inactive) | inactive | 12.9% (inactive)
